MrgX1 antagonist – blocks BAM8-22 activation of human MrgX1 receptor; Q96LB2; MRGX1-HEK293 calcium flux, Fluo-4, BAM8-22 antagonism; stronger effect = lower value; B-score at 10 µM; 310,000 tested, 1.3% active;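 active means calcium-response B-score plate-corrected more than 3 library SD below zero, starting fluorescence within 5 deviations, no agonist response on first addition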;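 further: peak minus trough fluorescence over baseline after final BAM8-22 challenge near maximal dose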
Target sequence (Q96LB2 whole entry, looked up): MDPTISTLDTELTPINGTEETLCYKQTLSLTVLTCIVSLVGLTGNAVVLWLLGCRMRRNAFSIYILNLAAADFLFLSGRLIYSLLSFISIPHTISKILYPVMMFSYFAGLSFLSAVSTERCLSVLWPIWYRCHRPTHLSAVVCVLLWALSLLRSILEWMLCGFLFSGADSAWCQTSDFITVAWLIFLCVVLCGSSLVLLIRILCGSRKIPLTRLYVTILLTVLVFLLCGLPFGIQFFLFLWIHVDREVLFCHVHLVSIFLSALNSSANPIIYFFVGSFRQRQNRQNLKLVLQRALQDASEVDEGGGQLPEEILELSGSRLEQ
MrgX1 agonist – human MrgX1 receptor agonism, primary screen. Q96LB2. MrgX1-HEK293 cells, Fluo-4 calcium fluorescence, agonist mode; stronger effect = higher value. B-score at 10 µM. 310,000 tested, 0.44% active;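 active means calcium response B-score plate-corrected fluorescence ratio at least 3 library SD, with starting fluorescence B-score inside 5 SD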
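Assay system: stable human MrgX1 HEK293 cell line. Quantity: 15,000 cells per well. Schedule: cells plated overnight, dye loaded 0.5 h 37 °C, 0.5 h room temperature. Detection: Fluo-4 NW calcium-flux fluorescence, kinetic read. Read-out basis: peak-minus-minimum fluorescence over baseline, converted to B scores. Control set: positive and negative control wells on each plate.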
MrgX1 PAM – allosterically activates human MrgX1 receptor signaling. MrgX1-HEK293, Fluo-4 calcium flux, FDSS; stronger effect = higher value. B-score at 10 µM. 310,000 tested, 0.63% active;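 active means plate-corrected calcium response at least 3 library SD above typical, normal starting fluorescence, not activating the receptor alone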;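 further: compound read alongside a low EC10 to EC30 dose of BAM8-22 agonist; peak minus trough fluorescence over baseline measured at the second addition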
RGS4 pot – potentiators or activators of RGS4. AID 463111. B-score at 10 µM. HEK293 M3R/inducible RGS4, carbachol calcium flux Fluo4; stronger effect = lower value. 310,000 tested, 0.92% active;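 active means B-score of the integrated calcium signal more than 4 SD below the library mean, with starting fluorescence not abnormally high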;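 further: negative B-score means reduced calcium response which marks RGS4 activation or potentiation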
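Material: Inducible-RGS4 HEK293 cells carrying M3 receptor; also added: carbachol at ECmax as muscarinic agonist stimulus; incubation: compound preincubation 20 min at room temperature before agonist; signal: Fluo4-AM (2 µM) calcium-flux fluorescence, kinetic read; measure: integrated calcium ratio converted to B score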
RGS4 inh – inhibitors of human RGS4; P49798; HEK293 M3R/RGS4 inducible, Fluo-4 calcium flux; stronger effect = higher value; triggered by carbachol at its EC20; B-score at 10 µM; 310,000 tested, 0.45% active;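 active means B-score, a plate-corrected calcium signal, over three deviations above library mean, with baseline fluorescence within five deviations of library mean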;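 further: RGS4 expression induced by doxycycline in cells with stable M3 receptor; B-score is computed from the integrated fluorescence ratio over baseline after carbachol; higher B-score means a larger calcium signal and so more RGS4 inhibition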
Target sequence (P49798 whole entry, looked up): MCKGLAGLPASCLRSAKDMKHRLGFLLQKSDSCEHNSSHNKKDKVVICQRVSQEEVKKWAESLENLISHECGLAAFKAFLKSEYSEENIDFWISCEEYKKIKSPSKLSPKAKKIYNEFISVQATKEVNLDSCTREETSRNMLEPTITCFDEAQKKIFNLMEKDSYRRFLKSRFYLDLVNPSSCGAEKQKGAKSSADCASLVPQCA
MrgX1 ant reconf – human MrgX1 receptor antagonism, re-confirmation screen; MrgX1-HEK293, BAM8-22 calcium flux, Fluo-4; stronger effect = lower value; shares compounds with MrgX1 antagonist; AID 602420; 2,300 tested, 19% active; remaining BAM8-22 calcium response % of control (stronger effect = lower value), % at 10 µM;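 active means remaining agonist calcium response no higher than 100% minus 3 SD of agonist-only control wells, with starting fluorescence near control levels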;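 further: agonist BAM8-22 given at a near maximal EC90 to ECmax level; peak minus minimum fluorescence divided by baseline after agonist addition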
HEK293 Ca flux – MrgX1 antagonist counter-screen hit in parental HEK293 cells; shares compounds with MrgX1 antagonist; Fluo-4 calcium fluorescence, FDSS; fluorescence ratio F(max-min)/F0 at 10 µM; 4,000 tested, 2% active; AID 624111;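 active means duplicate-averaged calcium fluorescence ratio at least three times the standard deviation of buffer wells, a nonspecific response in parental cells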
HEK293 Ca counter – MrgX1 allosteric activator counter-screen hit in parental HEK293 cells | AID 624114 | parental HEK293 calcium flux, Fluo-4 fluorescence ratio; stronger effect = higher value | 4,000 tested, 0.4% active | fluorescence ratio F(max-min)/F0 at 10 µM | shares compounds with MrgX1 antagonist;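 active means calcium fluorescence ratio, averaged over duplicates, at least 3 SD of the buffer-well ratio, meaning a nonspecific response in receptor-free cells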;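 further: untransfected parental HEK293 lacking MrgX1 used as counterscreen for MrgX1 allosteric activators; fluorescence change taken during the second addition on a kinetic imager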
HEK293 Ca cntr2 – MrgX1 activator counter-screen hit in parental HEK293 cells. 4,000 tested, 8.7% active. shares compounds with MrgX1 antagonist. fluorescence ratio F(max-min)/F0 at 10 µM. Fluo-4 calcium fluorescence (FDSS); stronger effect = higher value;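 active means calcium fluorescence ratio at least three times the spread of buffer wells, meaning a non-specific response in parental cells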
Numbers stand for hits; . = inactive; / = not tested or not shown. Sampled rows, rich in hits. Any-hit rate of the full collection: about 3.5%.

SMILES | MrgX1 antagonist | MrgX1 agonist | MrgX1 PAM | RGS4 pot | RGS4 inh | MrgX1 ant reconf | HEK293 Ca flux | HEK293 Ca counter | HEK293 Ca cntr2
CCCNC(=O)N1CCCC(C(=O)c2cccc(Cl)c2)C1 (stereo not given) | . | . | . | . | . | / | / | / | /
COC(=O)[C@H](C)[C@@H]1C[C@@]1(C)[C@@H](NC(=O)OCc1ccccc1)c1ccccc1 | -5.4 | . | . | . | . | 75% | . | . | .
CNc1cc(CS(=O)c2ccccc2)nc(-c2ccccc2)n1 (stereo not given) | . | . | . | . | . | / | / | / | /
CCn1c2ccccc2c2cc(CN3CCN(S(=O)(=O)Cc4ccccc4)CC3)ccc21 | -8.1 | . | . | . | . | 80% | . | . | .
COc1ccc(-n2ncc3c2CC(C)(C)CC3NC(=O)c2cnc(C)cn2)cc1 (stereo not given) | . | . | . | . | . | / | / | / | /
Cc1ccc(CNC(=O)C(NS(=O)(=O)c2cccs2)C(C)C)cc1 (stereo not given) | . | . | . | . | . | / | / | / | /
CC(=O)N1CCN(C(=O)CCC(=O)O)CC1 | . | . | . | . | . | / | / | / | /
CC(C)Nc1ncnc2c1cnn2-c1ccccc1 | -4.9 | . | . | . | . | . | . | . | .
CCCNC(=O)c1nc(C)n(-c2cc(Cl)ccc2Cl)n1 | -8.2 | . | . | . | . | 81% | . | . | .
O=C(O)CCNc1ccc(NCCC(=O)O)c2c1C(=O)c1ccccc1C2=O | -4.7 | . | . | . | . | . | . | . | .
O=C(CC(=O)c1ccccc1)Nc1cc([N+](=O)[O-])ccc1Cl | . | . | . | . | . | / | / | / | /
CCCn1nnnc1SCC(=O)NCc1ccc(OC)cc1 | -6.8 | . | . | . | . | . | . | . | .
CC(C)C(NC(=O)c1ccc(Cl)cc1)C(=O)NCC1CCCO1 (stereo not given) | . | . | . | . | . | / | / | / | /
CCN1C(=O)c2ccc(C(=O)Nc3ccc4c(c3)OCO4)cc2C1=O | . | . | . | . | . | / | / | / | /
Cc1sc2nc(SCC(=O)N3CCCC3)[nH]c(=O)c2c1C | . | . | . | . | . | / | / | / | /
Cc1ccc(C)c(S(=O)(=O)N2CCN(C(=O)c3cccnc3)CC2)c1 | -11.3 | . | . | . | . | . | . | . | .
CCOC(=O)c1c(-c2ccc(C)cc2)csc1NC1=NS(=O)(=O)c2ccccc21 | -6.8 | . | . | . | . | . | . | . | .
CCCc1nnc(SCc2ccc(OCC)cc2)n1N | -4.5 | . | . | . | . | . | . | . | .
Cc1cc2nc3n(c2cc1C)CC1CC(C(=O)NCc2cccc(C(F)(F)F)c2)N(C)C31 (stereo not given) | -5.5 | . | . | . | . | . | . | . | .
NC(=S)Nc1cccc2cc3ccccc3cc12 | . | . | . | . | . | / | / | / | /
CC(=O)N1CCN(c2nc(-c3cccs3)nc3ccccc23)CC1 | -4.7 | . | . | . | . | . | . | . | .
CCn1c(C)c(C(C)=O)c(N2CCN(c3ccccc3)CC2)nc1=S | -8.89 | . | . | . | . | . | . | . | .
CCC(Sc1ncccc1C(=O)O)C(=O)N1CCOCC1 (stereo not given) | -6.79 | . | . | . | . | 80.2% | . | . | .
CC(C)CCn1cnc2c([nH]c3cccc(Cl)c32)c1=O | -5.78 | . | . | . | . | . | . | . | .
Cc1ccc(OCC(=O)Nn2c(C)nc3ccccc3c2=O)c(C(C)C)c1 | -11 | . | . | . | . | . | . | . | .
SMILES | MrgX1 antagonist | MrgX1 agonist | MrgX1 PAM | RGS4 pot | RGS4 inh | MrgX1 ant reconf | HEK293 Ca flux | HEK293 Ca counter | HEK293 Ca cntr2
Cc1cc(-c2ccccc2)[nH]c(=O)c1S(=O)(=O)c1ccccc1 | . | . | . | . | . | / | / | / | /
COCCN1C(=O)C(=O)/C(=C(/O)c2ccc(C)cc2)C1c1ccccn1 (stereo not given) | -7.7 | . | . | . | . | . | . | . | .
Fc1ccccc1-c1n[nH]c(=S)n1CC1CCCO1 (stereo not given) | -6.3 | . | . | . | . | . | . | . | .
Cc1onc(-c2ccccc2)c1CNC(=O)Nc1cccc(Cl)c1 | -6.6 | . | . | . | . | 82% | . | . | .
COc1ccc(N=N/C(=C\O)C(=O)c2cccs2)cc1 | . | . | . | . | . | / | / | / | /
NC(=O)Cn1cnc2c(nnn2-c2ccc(F)cc2)c1=O | . | . | . | . | . | / | / | / | /
C=CCn1c(CCCNC(=O)C(C)(C)C)nc2ccccc21 | . | . | . | . | . | / | / | / | /
O=C(NCc1cccnc1)c1ccc([N+](=O)[O-])o1 | . | . | . | . | . | / | / | / | /
Cc1cc(NC(=O)CSc2nc3c(c(-c4cccnc4)c2C#N)CCC3)no1 | -5.3 | . | . | . | . | . | . | . | .
C[C@@]12C(=O)N(c3ccc(F)cc3)C(=O)N1[C@@H]1c3ccccc3OC[C@@H]1[C@H]2c1ccccc1 | . | . | . | . | . | / | / | / | /
O=C(NCCN1CCC(Cc2ccccc2)CC1)C1CCN(S(=O)(=O)N2CCC3(CC2)OCCO3)CC1 | . | . | . | . | . | / | / | / | /
Cc1cccc(NC(=O)CNC(=O)C23CC4CC(CC(Cl)(C4)C2)C3)n1 | . | . | . | . | . | / | / | / | /
O=C(CSc1nnc(NC(=O)c2cc(Br)ccc2Cl)s1)NCC1CCCO1 (stereo not given) | -12.7 | . | . | . | . | . | . | . | .
COc1ccc(CNc2nc(-c3ccccc3)nn2C(=O)c2ccc([N+](=O)[O-])cc2)cc1 | . | . | . | . | . | / | / | / | /
O=S(=O)(NCc1ccccc1)NCc1cccc(C(F)(F)F)c1 | . | . | . | . | . | / | / | / | /
CC(=O)NCCc1ccc(S(=O)(=O)NC2OC(=O)c3ccccc32)cc1 (stereo not given) | -4.8 | . | . | . | . | . | . | . | .
Cc1ccc(C(=O)Nc2nccs2)cc1 | -5.25 | . | . | . | . | . | . | . | .
Cc1cccc(NC(=O)c2ccccc2NC(=O)C2CCCCC2)c1C | -5 | . | . | . | . | . | . | . | .
O=C(Cc1ccc(Cl)cc1)Nc1ccc(N2CCCC2)cc1 | -5.3 | . | . | / | / | . | . | . | .
CC(=O)NC(Cc1cc(C)ccc1C)C(=O)N1CCN(C(=O)c2ccc([N+](=O)[O-])cc2)CC1 (stereo not given) | . | . | . | . | . | / | / | / | /
